We go through 8 molecules from paper PMC6656587 (Bioorganic chemistry, 2019).

Broadly, the solubility is the concentration that dissolves in the medium under given conditions. A high value points to a readily soluble substance. As usually defined, the logP is the decadic logarithm of the partition coefficient of the neutral form, usually between octanol and water. By IC50 is commonly meant the point on the concentration scale where inhibition reaches its midpoint.

A short description of data set [1]: Solubility maximum under the assay's conditions. The conditions noted are these: 37 °C, plasma or biological fluid, kinetic from dmso stock. It counts as physicochemical.
The subject of the next data set is PAM212 keratinocytes. Description: PAM212 keratinocyte growth inhibition with UVA light. It counts as cell-based, mouse. The conditions noted are these: plus UVA light.
For data set [2] the following is noted: known measured logP used in the discussion; ref not given; cited from earlier work.
A further data set deals with plasmid pZeoSV DNA. Description: Plasmid DNA nicking and unwinding assay with UVA light. The class given is biochemical. The following applies: for Percentage of nicked plasmid: neutral agarose gels. The method in brief: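 pZeoSV plasmid (75 ng per 10 μL) in TE buffer (10 mM Tris–HCl, 1 mM EDTA, pH 8), with test compound added from a 100× DMSO concentrate. UVA (320–400 nm) was given as for the cell cultures: 2.4 mW/cm2, 1.28 J/cm2. Aliquots taken before and after UVA were run on 1.2% neutral (Tris-acetate-EDTA) or alkaline agarose and stained with ethidium bromide. Percent nicked plasmid came from band image analysis.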

In data set [3] the test system is MCF-7 breast carcinoma cell line. The conditions noted are these: read-out: IC50, phototoxicity; cited from earlier work.

Converted amounts (≈) assume the structure as drawn.

`Cc1cc(=O)oc2c(C)c(O)c([N+](=O)[O-])cc12` [Compound 18, 4,8-dimethyl-6-nitro-7-hydroxycoumarin] had a solubility in data set [1] of 100 µM (≈ 23.5 µg/mL). Further, the “photo-activity on keratinocyte growth (in words)” value (“photo-activity” for short) in the data set with PAM212 keratinocytes was “no photocytotoxicity”.
On to `Cc1cc(=O)oc2c(C)c(O)ccc12` [Compound 12, 4,8-dimethyl-7-hydroxycoumarin], for which the lipophilicity (logP) in data set [2] is recorded as 2.1.
On to `C=CCOc1ccc2c(C)c(Br)c(=O)oc2c1C` [Compound 58, 4,8-dimethyl-3-bromo-7-allyloxycoumarin], for which the “Percentage of nicked plasmid” value amounted to 3.2% with plasmid pZeoSV DNA (1 μM coumarin plus UVA light), 12.0% in the data set with plasmid pZeoSV DNA (10 μM coumarin plus UVA light) and 20.2% in the data set on plasmid pZeoSV DNA (100 μM coumarin plus UVA light). For the same molecule, the “effect on plasmid DNA (in words)” value with plasmid pZeoSV DNA (plus UVA light, neutral gels) was “concentration-dependent alteration in migration”.
For `Cc1c(O)ccc2c(C(F)(F)F)cc(=O)oc12` [Compound 37, 4-trifluoromethyl-8-methyl-7-hydroxycoumarin], the “photo-activity” value with PAM212 keratinocytes is “inactive”.
Still for that read-out and setting: to `O=c1cc(C(F)(F)F)c2ccc(O)cc2o1` [Compound 47, 4-trifluoromethyl-7-hydroxycoumarin] belongs “inactive”; to `Cc1c(F)c(=O)oc2c(C)c(O)ccc12` [Compound 68, 3-fluoro-4,8-dimethyl-7-hydroxycoumarin], “no activity”.
Regarding `O=c1ccc2ccc(O)cc2o1` [Compound 1, umbelliferone], the “photo-activity” value in the data set with PAM212 keratinocytes was “no activity”. Besides, the IC50 in data set [3] was 476 µM.
Consider `Cc1c(I)c(=O)oc2c(C)c(O)ccc12` [Compound 71, 3-Iodo-4,8-dimethyl-7-hydroxycoumarin], for which the entries for the “Percentage of nicked plasmid” value in the data set on plasmid pZeoSV DNA (1 μM coumarin plus UVA light), with plasmid pZeoSV DNA (10 μM coumarin plus UVA light) and in the data set on plasmid pZeoSV DNA (100 μM coumarin plus UVA light) were 6.8%, 80.2% and 98.6%, respectively. In the data set with plasmid pZeoSV DNA (plus UVA light), the “linearization of the plasmid compared to the 7-allyloxy ethers 14 and 58” value is given as “nearly five times greater linearization”. In addition, the “effect on plasmid DNA (in words)” value was “Generally similar results” in the data set with plasmid pZeoSV DNA (plus UVA light, alkaline gels) and “concentration-dependent alteration in migration” in the data set with plasmid pZeoSV DNA (plus UVA light, neutral gels).
